DTT redox prof = compounds producing H2O2 with reducing agent – biochemical, NIH compound library profiling, artefact control for MLSCN library redox annotation, primary screen. DTT-dependent redox cycling H2O2, phenol red/HRP absorbance; 100% = 100 µM peroxide control, 0% = buffer. activation, % at 10 µM. actives 0.03% (n = 200,000). AID 878;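 active = activation of at least 50% relative to the plate's high and low controls in the primary single-dose screen; inactive = activation below 50%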;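 note: compound incubated with DTT at 0.8 mM final as the reducing agent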
Tb hexokinase = T. brucei hexokinase 1 inhibition; inhibition, % at 10 µM; recombinant TbHK1, G6PDH-coupled NADH A340; AID 1430; actives 0.11% (n = 220,000);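 active = inhibition of 50% or more in the single-dose primary screen; inactive = inhibition below 50%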
PMI act hi M6P = activators of human phosphomannose isomerase at near-saturating mannose 6-phosphate; coupled PMI enzyme assay, resazurin fluorescence, 20 min; active compounds read high; 1 = untreated enzyme, 0 = substrate-free blank; activation factor at 20 µM; actives 0.34% (n = 190,000);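 active = activation factor of 2 or more at 20 µM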
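test system = human PMI in coupled enzyme assay | medium = HEPES-buffered pH 7.4 with magnesium and detergent | also added = 1.0 mM mannose-6-phosphate substrate with 0.22 mM NADP+ | compound = 20 µM single dose | times = 20 min incubation at room temperature | measured by = resorufin fluorescence (Ex 544/Em 590 nm) from resazurin via diaphorase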
G6PDH CS = inhibits Leuconostoc G6PDH, flagging false hits in G6PDH-based assays; inhibition, % at 5 µM; Purified L. mesenteroides G6PDH, diaphorase/resazurin coupled fluorescence, 45 min; actives 0.12% (n = 200,000); AID 1020; in the data active = inhibition above about 50%
PMI activator = increases human mannose-6-phosphate isomerase activity; P34949; purified human PMI, coupled resazurin fluorescence, 20 min; active compounds read high; 1 = vehicle control, 0 substrate-free wells; actives 0.005% (n = 190,000); activation factor at 20 µM;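 active = activation factor of 2 or more at 20 µM, relative to plate controls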
p97 inhibitor = human p97 ATPase inhibition | P55072 | recombinant p97 ATPase, Kinase-Glo ATP luminescence, 3 h | inhibition, % at 8 µM | actives 0.42% (n = 220,000); in the data active = inhibition above about 15%
Target sequence (P55072 whole entry, looked up): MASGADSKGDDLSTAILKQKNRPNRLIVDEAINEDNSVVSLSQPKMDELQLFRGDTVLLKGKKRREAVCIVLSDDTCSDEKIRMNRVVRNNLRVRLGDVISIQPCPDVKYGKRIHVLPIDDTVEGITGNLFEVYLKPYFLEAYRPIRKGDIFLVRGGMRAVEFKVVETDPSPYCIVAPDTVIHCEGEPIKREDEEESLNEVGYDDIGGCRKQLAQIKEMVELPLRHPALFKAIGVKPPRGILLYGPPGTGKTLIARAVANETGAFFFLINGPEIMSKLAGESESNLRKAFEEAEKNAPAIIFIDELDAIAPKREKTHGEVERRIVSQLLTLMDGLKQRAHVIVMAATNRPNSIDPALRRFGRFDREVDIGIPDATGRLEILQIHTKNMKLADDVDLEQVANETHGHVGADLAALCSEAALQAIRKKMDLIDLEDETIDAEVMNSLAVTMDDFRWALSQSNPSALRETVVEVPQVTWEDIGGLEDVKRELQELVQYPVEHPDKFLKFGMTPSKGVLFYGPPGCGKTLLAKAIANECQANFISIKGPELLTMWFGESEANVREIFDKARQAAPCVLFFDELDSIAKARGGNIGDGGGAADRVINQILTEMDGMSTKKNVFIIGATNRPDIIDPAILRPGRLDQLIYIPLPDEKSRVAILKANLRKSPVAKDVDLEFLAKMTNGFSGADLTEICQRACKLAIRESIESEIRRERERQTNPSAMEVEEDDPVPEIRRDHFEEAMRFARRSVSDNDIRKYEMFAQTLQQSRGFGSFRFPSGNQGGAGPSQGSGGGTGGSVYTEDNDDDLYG
Numbers stand for hits. An excerpt weighted towards active compounds, which were near 0.91% of everything screened.

`C/C(=N\Nc1ccccc1Cl)c1ccc(-n2ccnc2)cc1` gave DTT redox prof inactive, Tb hexokinase inactive, PMI act hi M6P 2.7, G6PDH CS inactive, PMI activator inactive and p97 inhibitor inactive.
COc1ccc(NC(=O)N(CCCN(C)C)Cc2cc3cc(OC)ccc3[nH]c2=O)cc1 was read as DTT redox prof inactive, Tb hexokinase inactive, PMI act hi M6P inactive, G6PDH CS inactive, PMI activator inactive and p97 inhibitor inactive.
Screening COc1ccc(S(=O)(=O)Nc2cc(Sc3ncn[nH]3)c(O)c3ccccc23)cc1 returned DTT redox prof inactive, Tb hexokinase inactive, PMI act hi M6P inactive, G6PDH CS 54, PMI activator inactive and p97 inhibitor 31.
Screening CC(C)C(c1nnnn1Cc1cccs1)N1CCN(C(=O)c2ccco2)CC1 (stereo not given) returned DTT redox prof inactive, Tb hexokinase inactive, G6PDH CS inactive and p97 inhibitor inactive.
For CCCCc1ccc(NC(=O)N2CCNC(=O)C2CC(=O)Nc2ccsc2C(=O)OC)cc1 (stereo not given) the results were Tb hexokinase inactive and p97 inhibitor inactive.
Screening O=c1oc2c(O)c(O)cc3c(=O)oc4c(O)c(O)cc1c4c23 returned DTT redox prof inactive, Tb hexokinase 66, PMI act hi M6P inactive, G6PDH CS inactive, PMI activator inactive and p97 inhibitor inactive.
For Cc1cccc(S(=O)(=O)c2c(C)cc(C)nc2Cl)c1 the results were DTT redox prof inactive, Tb hexokinase inactive, PMI act hi M6P inactive, G6PDH CS inactive, PMI activator inactive and p97 inhibitor inactive.
For Cc1cc(=O)n2cccc(O)c2n1 the results were DTT redox prof inactive, Tb hexokinase inactive, PMI act hi M6P inactive, G6PDH CS 56, PMI activator inactive and p97 inhibitor inactive.
CC12CCC(C(=O)Nc3ncc([N+](=O)[O-])s3)(OC1=O)C2(C)C (stereo not given) was read as DTT redox prof inactive, Tb hexokinase inactive, PMI act hi M6P inactive, G6PDH CS inactive, PMI activator inactive and p97 inhibitor inactive.
Screening CCN(CC)N=Nc1[nH]nc2nc(C)cc(C)c12 returned DTT redox prof inactive, Tb hexokinase inactive, PMI act hi M6P 2, G6PDH CS inactive, PMI activator inactive and p97 inhibitor inactive.
Screening O=C(CSCc1c(Cl)cccc1Cl)Nc1ccc2c(c1)OCCO2 returned DTT redox prof inactive, Tb hexokinase inactive, PMI act hi M6P inactive, G6PDH CS inactive, PMI activator inactive and p97 inhibitor inactive.
NC(=S)N/N=C/c1cccc(O)c1O was read as DTT redox prof inactive, Tb hexokinase inactive, PMI act hi M6P inactive, G6PDH CS 66, PMI activator inactive and p97 inhibitor inactive.
For CCC(C)/C(C)=N/NC(=O)c1cn(-c2ccccc2)nc1-c1ccccc1 (stereo not given) the results were DTT redox prof inactive, Tb hexokinase inactive, PMI act hi M6P inactive, G6PDH CS inactive, PMI activator inactive and p97 inhibitor inactive.
For COc1cccc(/C=N/N2CCOCC2)c1O the results were DTT redox prof inactive, Tb hexokinase inactive, PMI act hi M6P inactive, G6PDH CS inactive, PMI activator inactive and p97 inhibitor inactive.
For N#Cc1ccccc1NC(=O)CSc1ccc([N+](=O)[O-])cn1 the results were DTT redox prof inactive, Tb hexokinase inactive, PMI act hi M6P 2.6, G6PDH CS inactive, PMI activator inactive and p97 inhibitor inactive.
Cc1sc(NC(=O)c2ccco2)c(C(c2cccnc2)N2CCC(C)CC2)c1C (stereo not given) was read as DTT redox prof inactive, Tb hexokinase inactive, PMI act hi M6P inactive, G6PDH CS inactive, PMI activator inactive and p97 inhibitor inactive.
For CC(=O)NCCCC(=O)NNC1CC(=O)N(c2cccc(Cl)c2)C1=O (stereo not given) the results were Tb hexokinase inactive and p97 inhibitor inactive.
For O=C1C2C3C=CC(C3)C2C(=O)N1CCC(=O)N1CCc2ccccc21 (stereo not given) the results were DTT redox prof inactive, Tb hexokinase inactive, PMI act hi M6P inactive, G6PDH CS inactive, PMI activator inactive and p97 inhibitor inactive.
Cc1ccc(S(=O)(=O)Nc2ccc(O)c3ncccc23)cc1 was read as DTT redox prof inactive, Tb hexokinase inactive, PMI act hi M6P inactive, G6PDH CS 50, PMI activator inactive and p97 inhibitor inactive.
CCC(=O)N(C1=C(NC(C)C)C(=O)c2ccccc2C1=O)C(C)C was read as DTT redox prof inactive, Tb hexokinase inactive, PMI act hi M6P inactive, G6PDH CS 55, PMI activator inactive and p97 inhibitor inactive.
`CCOC(=O)C1(C)/C(=N/Nc2ccc(Cl)cc2)C(=O)C(=O)N1c1ccccc1` (stereo not given) gave DTT redox prof inactive, Tb hexokinase inactive, PMI act hi M6P 2.2, G6PDH CS inactive, PMI activator inactive and p97 inhibitor inactive.
`O=C(/C=C1\NCC2c3ccccc3CCN2C1=O)c1ccccc1` (stereo not given) gave DTT redox prof inactive, Tb hexokinase inactive, PMI act hi M6P 2.6, G6PDH CS inactive, PMI activator inactive and p97 inhibitor inactive.
CCN(CC)CCNc1cc(C)nc2c1C(=O)C(=O)C=C2N1CCCCC1 was read as DTT redox prof inactive, Tb hexokinase inactive, G6PDH CS 51 and p97 inhibitor inactive.
Screening Cc1c(Br)c([N+](=O)[O-])nn1CC(=O)NCC1CCCO1 (stereo not given) returned DTT redox prof inactive, Tb hexokinase inactive, PMI act hi M6P inactive, G6PDH CS inactive, PMI activator inactive and p97 inhibitor inactive.
`CCOC(=O)C1(C)/C(=N/Nc2ccccc2Cl)C(=O)C(=O)N1c1ccccc1` (stereo not given) gave DTT redox prof inactive, Tb hexokinase inactive, PMI act hi M6P 2.1, G6PDH CS inactive, PMI activator inactive and p97 inhibitor inactive.
`CC1(CCc2ccccc2)NC(=S)N(c2ccccc2)N1` (stereo not given) gave DTT redox prof inactive, Tb hexokinase inactive, PMI act hi M6P 2.8, G6PDH CS inactive, PMI activator inactive and p97 inhibitor inactive.
Fc1cccc(NC(=S)Nc2cccnc2)c1 was read as DTT redox prof inactive, Tb hexokinase inactive, PMI act hi M6P inactive, G6PDH CS inactive, PMI activator inactive and p97 inhibitor inactive.
Screening COc1ccc(/C=C(\NC(=O)c2ccccc2)C(=O)OC[C@@H]2CCC[N+]3(C)CCCCC23)cc1OC (stereo not given in full) returned DTT redox prof inactive, Tb hexokinase inactive, PMI act hi M6P inactive, G6PDH CS inactive, PMI activator inactive and p97 inhibitor inactive.
For Cc1cc(C)nc(SCC(=O)NN=C2CCCC2)n1 the results were DTT redox prof inactive, Tb hexokinase inactive, PMI act hi M6P inactive, G6PDH CS inactive, PMI activator inactive and p97 inhibitor inactive.

Screens (PubChem BioAssay)
